We go through one compound from ChEMBL document CHEMBL4428071 (J Med Chem, 2016).

Each structure is given as a SMILES string.

A word on the MRT inf: it is the average time that molecules of a dose stay in the body. In general, GI50 refers to the concentration at which growth is held to half of that of the control. The term Tmax denotes the time at which the peak concentration occurs. What is called half-life is the time needed for the level to fall by half in the phase considered. A higher half-life goes with slow decline. As usually defined, the EC50 is the concentration that produces a half-maximal response.

Data set [1] is described as follows: Apparent clearance in Sprague-Dawley rat at 1 mg/kg, iv measured up to 8 hrs post dosing. The note with it: in vivo, read-out: CL(app) (converted). It is filed as ADME, organism-based. Put shortly: (§1)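 Male Sprague-Dawley rats, 8 weeks old, fasted overnight; iv dosing from a 1 mg/mL solution in 5% DMSO/40% PEG400/55% saline. Jugular-vein blood (~0.2 mL, heparinised) taken at 1, 5, 15, 30 min and 1, 2, 4, 6, 8 h; plasma held at -80 °C until analysis; n=3.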

The nature of data set [2]: Apparent volume of distribution in Sprague-Dawley rat at 1 mg/kg, iv measured up to 8 hrs post dosing. It is filed as ADME, organism-based. The note with it: in vivo, read-out: Vz. Put shortly: as §1
The nature of data set [3]: MRT (0 to infinity) in Sprague-Dawley rat at 1 mg/kg, iv measured up to 8 hrs post dosing. It is filed as ADME, organism-based. Particulars: in vivo. Put shortly:
(§2)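 Male Sprague-Dawley rats, 8 weeks old, fasted overnight, dosed at 1 mg/kg iv from a 1 mg/mL stock in 5% DMSO/40% PEG400/55% saline. About 0.2 mL jugular blood taken into heparin at 1 min to 8 h. Plasma held at -80 °C until analysis. n = 3, mean reported.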

Data set [4] relates to Mast/stem cell growth factor receptor Kit (Homo sapiens), P10721 [V559D,V654A]. The experiment in a line: Inhibition of TEL-fused cKIT V559D/V654A double mutant (unknown origin) expressed in mouse BA/F3 cells assessed as cell growth inhibition after 72 hrs by cell titer-glo assay. Type of data set: cell-based. Summed up:
(§3)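 Cells seeded at 3000 per well and exposed to serial compound dilutions for 72 h. Viability read by CellTiter-Glo luminescence and normalised to DMSO controls; mean of three independent measurements. BaF3 lines kept IL-3-free in RPMI 1640/10% FBS after retroviral transduction and puromycin selection. GIST lines grown in DMEM/10% FBS.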

Data set [5] addresses T1, Mast/stem cell growth factor receptor Kit (Homo sapiens, UniProt P10721). Kind of data set: Inhibition of wild type cKIT in human GIST-T1 cells assessed as cell growth inhibition after 72 hrs by cell titer-glo assay. Type of data set: cell-based. Put shortly:
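GIST-T1 cells (cKIT wt) grown in DMEM with 10% FBS and 1% penicillin/streptomycin at 37 °C, 5% CO2. Viability read by CellTiter-Glo luminescence and normalized to DMSO controls. GI50 taken from the mean of three independent measurements.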
(Cellular ATP, detected with luciferase, serves as a proxy for viable cell number.)

The target of data set [6] is T1, Mast/stem cell growth factor receptor Kit. Kind of data set: Inhibition of TEL-fused cKIT (unknown origin) expressed in mouse BA/F3 cells assessed as cell growth inhibition after 72 hrs by cell titer-glo assay. It is filed as cell-based.
In data set [7] the target is Serine/threonine-protein kinase 10 (Homo sapiens) (UniProt O94804). The experiment in a line: Inhibition of partial length human LOK expressed in bacterial expression system assessed as activity remaining at 1 uM by kinome scan assay.
Chain of Serine/threonine-protein kinase 10 (Homo sapiens) (O94804 whole entry, looked up, the tested form may be a part): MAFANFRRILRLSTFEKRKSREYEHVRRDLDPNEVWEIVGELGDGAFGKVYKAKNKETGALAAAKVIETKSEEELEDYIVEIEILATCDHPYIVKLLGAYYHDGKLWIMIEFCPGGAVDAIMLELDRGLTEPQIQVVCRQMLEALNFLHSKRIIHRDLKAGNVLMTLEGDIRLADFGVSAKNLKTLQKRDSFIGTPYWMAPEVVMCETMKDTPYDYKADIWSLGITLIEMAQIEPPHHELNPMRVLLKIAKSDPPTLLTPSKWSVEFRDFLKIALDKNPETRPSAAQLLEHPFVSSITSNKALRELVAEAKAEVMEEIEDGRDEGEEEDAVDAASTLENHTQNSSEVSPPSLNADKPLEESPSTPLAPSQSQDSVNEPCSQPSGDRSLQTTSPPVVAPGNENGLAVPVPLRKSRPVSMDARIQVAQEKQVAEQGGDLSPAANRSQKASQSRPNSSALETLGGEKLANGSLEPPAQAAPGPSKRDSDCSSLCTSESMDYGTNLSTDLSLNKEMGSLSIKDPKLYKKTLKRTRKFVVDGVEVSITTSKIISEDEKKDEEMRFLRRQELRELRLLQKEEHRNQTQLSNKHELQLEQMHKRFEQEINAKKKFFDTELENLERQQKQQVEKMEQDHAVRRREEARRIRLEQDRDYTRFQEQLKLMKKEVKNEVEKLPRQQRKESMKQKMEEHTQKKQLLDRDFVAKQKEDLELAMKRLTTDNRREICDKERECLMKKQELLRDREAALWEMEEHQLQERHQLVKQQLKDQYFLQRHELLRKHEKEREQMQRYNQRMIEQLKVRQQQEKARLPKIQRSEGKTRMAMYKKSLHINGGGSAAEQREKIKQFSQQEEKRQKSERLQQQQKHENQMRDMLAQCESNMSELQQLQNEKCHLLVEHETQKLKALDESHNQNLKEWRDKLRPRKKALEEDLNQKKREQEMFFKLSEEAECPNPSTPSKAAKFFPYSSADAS
The nature of data set [8]: Toxicity in nu/nu mouse xenografted with TEL-fused cKIT T670I mutant expressed in mouse BA/F3 cells assessed as body weight reduction at 25 to 100 mg/kg/day, ip after 10 days. Type of data set: organism-based. Particulars: in vivo, 240 h. Put shortly: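 Female nu/nu mice, 5 weeks old on purchase, injected subcutaneously in the right flank with 1×10^6 BaF3-TEL-cKIT-T670I cells in PBS/Matrigel 1:1. At 200–400 mm³ tumours, mice were randomized to 7 per group. They then got 25, 50 or 100 mg/kg/day ip or vehicle (0.5% methylcellulose/0.4% Tween80 in water) for 10 days. Body weight was recorded daily relative to initial weight.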

The test system of data set [9] is BaF3. The experiment in a line: Antitumor activity against TEL-fused cKIT T670I mutant expressing mouse BA/F3 cells allografted in nu/nu mouse assessed as tumor growth inhibition at 50 mg/kg/day, ip administered daily for 10 days. It is filed as functional. The note with it: 240 h, read-out: TGI. Put shortly:
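Female nu/nu mice, 5 weeks old at purchase, given 1 million BaF3-TEL-cKIT-T670I cells in PBS/Matrigel 1:1 subcutaneously on the right flank. At tumour volume 200–400 mm3, randomised into groups of 7 and dosed IP daily for 10 days (25, 50, 100 mg/kg/d or vehicle: 0.5% methylcellulose/0.4% Tween80 in water). Tumour volume (W2×L/2) and body weight recorded daily.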

Data set [10] concerns Mast/stem cell growth factor receptor Kit (Homo sapiens), P10721 [T670I]. Kind of data set: Ratio of Imatinib IC50 to compound IC50 for cKIT T670I mutant in human in GIST-5R cells. Type of data set: cell-based.
Chain of Mast/stem cell growth factor receptor Kit (Homo sapiens), P10721 [T670I] (P10721 whole entry T670I): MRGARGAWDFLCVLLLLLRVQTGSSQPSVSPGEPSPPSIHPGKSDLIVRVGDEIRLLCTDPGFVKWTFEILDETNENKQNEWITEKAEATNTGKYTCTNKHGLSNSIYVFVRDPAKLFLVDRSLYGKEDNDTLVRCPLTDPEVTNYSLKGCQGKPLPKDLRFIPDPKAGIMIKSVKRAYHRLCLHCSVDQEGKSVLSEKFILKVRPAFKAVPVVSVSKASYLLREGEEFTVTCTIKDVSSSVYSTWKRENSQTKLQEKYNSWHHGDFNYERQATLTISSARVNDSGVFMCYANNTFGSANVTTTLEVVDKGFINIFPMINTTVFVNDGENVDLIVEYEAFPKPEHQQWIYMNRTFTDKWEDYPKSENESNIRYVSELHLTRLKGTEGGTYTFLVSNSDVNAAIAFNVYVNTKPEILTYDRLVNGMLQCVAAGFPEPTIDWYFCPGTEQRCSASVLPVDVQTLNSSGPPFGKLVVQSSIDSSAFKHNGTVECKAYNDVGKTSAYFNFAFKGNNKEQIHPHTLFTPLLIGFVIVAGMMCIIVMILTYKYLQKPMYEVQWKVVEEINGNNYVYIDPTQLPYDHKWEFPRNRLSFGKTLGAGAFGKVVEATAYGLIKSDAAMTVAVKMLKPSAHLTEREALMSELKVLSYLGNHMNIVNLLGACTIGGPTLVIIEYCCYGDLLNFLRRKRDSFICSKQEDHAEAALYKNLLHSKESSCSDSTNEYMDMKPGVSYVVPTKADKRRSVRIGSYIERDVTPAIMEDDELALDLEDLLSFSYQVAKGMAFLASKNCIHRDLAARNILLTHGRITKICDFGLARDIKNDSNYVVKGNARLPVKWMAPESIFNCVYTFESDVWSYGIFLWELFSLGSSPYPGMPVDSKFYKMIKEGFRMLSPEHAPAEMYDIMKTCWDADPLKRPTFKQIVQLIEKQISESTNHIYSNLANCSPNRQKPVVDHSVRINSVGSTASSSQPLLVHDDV
The nature of data set [11]: Tmax in Sprague-Dawley rat at 1 mg/kg, iv measured up to 8 hrs post dosing. It is filed as ADME, organism-based. The note with it: in vivo. Summed up: as §2
A short description of data set [12]: Half life in Sprague-Dawley rat at 1 mg/kg, iv measured up to 8 hrs post dosing. The note with it: in vivo. Type of data set: ADME, organism-based. Summed up:
as §1

In data set [13] the target is Cyclin-dependent kinase-like 2 (Homo sapiens) (UniProt Q92772). The experiment in a line: Inhibition of partial length human CDKL2 expressed in bacterial expression system assessed as activity remaining at 1 uM by kinome scan assay.
Chain of Cyclin-dependent kinase-like 2 (Homo sapiens) (Q92772 whole entry): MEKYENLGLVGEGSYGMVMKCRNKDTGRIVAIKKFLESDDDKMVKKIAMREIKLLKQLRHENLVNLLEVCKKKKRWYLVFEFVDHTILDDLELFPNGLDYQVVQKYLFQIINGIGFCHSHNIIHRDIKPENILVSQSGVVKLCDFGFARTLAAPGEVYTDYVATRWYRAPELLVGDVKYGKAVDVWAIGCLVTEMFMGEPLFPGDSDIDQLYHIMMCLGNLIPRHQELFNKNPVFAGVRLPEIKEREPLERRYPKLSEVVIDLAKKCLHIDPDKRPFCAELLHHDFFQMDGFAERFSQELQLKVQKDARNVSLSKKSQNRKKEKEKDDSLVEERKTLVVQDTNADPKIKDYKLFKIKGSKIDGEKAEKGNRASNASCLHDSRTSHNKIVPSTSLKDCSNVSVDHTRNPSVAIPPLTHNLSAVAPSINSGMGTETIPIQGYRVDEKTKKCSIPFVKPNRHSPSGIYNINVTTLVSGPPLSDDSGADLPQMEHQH
Data set [14] in a line: Cytotoxicity mouse BA/F3 cells assessed as cell growth inhibition after 72 hrs by cell titer-glo assay. Type of data set: cell-based, BaF3. Put shortly: as §3
In data set [15] the target is T1, Mast/stem cell growth factor receptor Kit. Kind of data set: Inhibition of wild type cKIT in human GIST-T1 cells assessed as downregulation of S6 phosphorylation at S235/236 after 1 hr by Western blot analysis. Type of data set: cell-based. Summed up: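 GIST-T1 cells in DMEM with 10% FBS were exposed to serially diluted compound for 1 h, then lysed. Lysates were analysed by western blot with phospho-specific antibodies against AKT (Ser473), ERK1/2 (Thr202/Tyr204) and S6 ribosomal protein (Ser235/236), each alongside its total protein.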
On the technique in general: Immunoblotting shows a protein as a band on a membrane.

T1 sequence (P10721 whole entry): as the sequence (P10721 whole entry T670I) above, with I670T counted along it
Chain of Mast/stem cell growth factor receptor Kit (Homo sapiens), P10721 [V559D,V654A] (P10721 whole entry V559D/V654A, the tested form may be a part): as the sequence (P10721 whole entry T670I) above, with V559D, V654A, I670T counted along it

Take `CCC(=O)NCC1CCN(c2ccc(NC(=O)Nc3cccc(Oc4ccnc5cc(OC)c(OC)cc45)c3)cc2C(F)(F)F)CC1`: in data set [1], the clearance is 46 mL/min/kg. Moreover, the Vd in [2] is 7.91 L/kg. For the same compound, the MRT inf in [3] amounted to 46.8 min. For the same compound, the figures for the GI50 in data set [4], in [5] and in data set [6] were 360 nM, 4 nM and 57 nM, respectively. Moreover, the Activity in data set [7] is 0.35%; in data set [8], “Non-Toxic”; in [13], 0%. The inhibition in vivo at 50 mg/kg/day in [9] was 37.1%. Besides, the Ratio IC50 in data set [10] came to 300. Further, in data set [11], the Tmax was found to be 1.02 min. In data set [12], this compound gave a half-life of 122 min. For the same compound, in data set [14], the GI50 at 72 h was over 10000 nM. In [15], the EC50 is under 100 nM.
